Screens: PubChem BioAssay, several laboratories
An excerpt weighted towards active compounds, which were near 2.4% of everything screened.
Rin1-Abl PPI inh – human Rin1-Abl interaction inhibition. P00519+Q13671. TR-FRET Rin1/Abl binding, biochemical. inhibition, % at 7.35 µM. actives 0.4% (n = 360,000); in the data active means inhibition above about 5%, passing the limit was not always enough
CSN inh – CSN deneddylation inhibition | Purified CSN, SCF-Nedd8-OG deneddylation, fluorescence polarization | actives 0.38% (n = 360,000) | inhibition, % at 12.5 µM | Q92905;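 active means pattern-corrected inhibition above about 35%, with an unprinted fluorescence ratio check between 0.5 and 1.5, limit read from the data, passing the limit was not always enough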;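 further: 0% = enzyme with substrate and 100% = substrate without enzyme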
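Detection – fluorescence polarization · System – HEK293T-derived human Csn5 enzyme · Controls – substrate-only high control, full reaction low control · Timing – 90 min, room temperature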
Neddyl block – cullin neddylation inhibition | actives 0.58% (n = 360,000) | TR-FRET cullin neddylation, biochemical | inhibition, % at 25 µM | P61081+Q13564; in the data active means inhibition above about 36%
Rpn11 block – inhibitors of human proteasome Rpn11; O00487; human 26S proteasome, Ub4-pepOG fluorescence polarization; 20S core pre-blocked with epoxomicin; inhibition, % at 20 µM; actives 0.59% (n = 360,000);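 active means inhibition at 20 µM, scaled to each plate's controls, above about 33%, limit read from the data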
TPT1 inhibitor – inhibitors of Candida albicans tRNA 2'-phosphotransferase TPT1. actives 0.81% (n = 300,000). inhibition, % at 5 µM. recombinant caTPT1, FP RNA substrate dephosphorylation;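 active means inhibition above the mean of all tested compounds plus 3 SD, set per screening campaign, cut at about 24% in these data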;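 further: plate controls were DMSO alone for no effect and ferristatin control at 100 nM for full effect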
HNF4A DNA FP – change in binding of human HNF4 alpha to DNA; P41235; HNF4a-FITC DNA binding, fluorescence polarization, 1 h; activity change, % at 10 µM; actives 0.3% (n = 360,000); AID 1224865; in the data active means activity change above about 30%, passing the limit was not always enough
Rpn11 inh conf – Rpn11 inhibition confirmation, single concentration | shares compounds with Rpn11 block | purified human 26S proteasome, Ub4-pepOG fluorescence polarization; proteasome pretreated with epoxomicin | inhibition, % at 20 µM | actives 29% (n = 1,900) | AID 602318
MMP-2 counter – MMP-2 (human) inhibition counter-screen. shares compounds with Rpn11 block. recombinant MMP-2, FRET peptide cleavage fluorescence. inhibition, % at 20 µM. actives 4% (n = 1,900);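 further: human MMP-2 activated beforehand with APMA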
Thrombin inh – counter-screen for RPN11 inhibitors: inhibition of bovine thrombin | shares compounds with Rpn11 block | bovine thrombin cleavage of Ub4-pepOG, fluorescence polarization | inhibition, % at 20 µM | actives 13% (n = 1,900) | AID 602333;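 active means mean inhibition at least 40% at 20 µM, or signal 3 deviations below plate average, so some actives read negative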;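 further: plate controls were thrombin with DMSO for no effect and buffer wells lacking thrombin for full effect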
* marks the source's active call; other numbers are inactive results; nt = no result given; + = active, no number. Unless noted, no stated cut-off is given here; in the data, active means inhibition above about 40%; inactive means the rest.

SMILES	Rin1-Abl PPI inh	CSN inh	Neddyl block	Rpn11 block	TPT1 inhibitor	HNF4A DNA FP	Rpn11 inh conf	MMP-2 counter	Thrombin inh
O=C1C2CSCN2C(=O)CN1CCCN1CCN(C(c2ccccc2)c2ccccc2)CC1 (configuration not stated)	5	1	5	2	-1	0	nt	nt	nt
Cc1ccc(C(=O)NC(C)c2nnc(SCC(=O)NC3CCCC3)n2C)cc1 (configuration not stated)	2	-2	-2	0	nt	0	nt	nt	nt
FC(F)(F)c1nc(N2CCN(c3ccccc3)CC2)nc2c1CCCCC2	4	-2	20	48*	6	3	-11	-30	-12
CC(=O)C1=C(C)NC(SCC(=O)c2ccc(Cl)c(Cl)c2)=C(C#N)C1c1ccco1 (configuration not stated)	2	11	3	41*	20	16	22	45*	15
O=C(Nc1ccc2c(c1)CCC2)c1cc(S(=O)(=O)N2CCN(c3ccccc3)CC2)ccc1Cl	3	6	-54	64*	22	22	41*	14	-50
Cn1cc(CCCC(=O)NCc2ccc(F)cc2)c2ccccc21	0	1	10	-7	nt	4	nt	nt	nt
Cc1csc(SCC(=O)NC(=O)NCc2ccccc2)n1	0	0	-6	183*	-2	-1	-10	15	6
Cc1ccc(CN2[C@@H](CC(C)C)COCCS2(=O)=O)cc1	2	2	12	3	1	-4	nt	nt	nt
CCn1ncc(/C=N\NC(=O)c2ccc3c(c2)c(C)c(C)n3Cc2ccccc2)c1C	-1	4	nt	0	-4	2	nt	nt	nt
CCC(C)NC(=O)c1ccccc1NC(=O)COc1ccc(OC)cc1 (configuration not stated)	-3	4	17	2	nt	-5	nt	nt	nt
CCC(C)c1ccc(C(CC)NC(=O)C2CCCO2)cc1 (configuration not stated)	3	-1	6	2	4	0	nt	nt	nt
CCn1c(NC(=O)Nc2cccc(C)c2C)cc2sccc21	0	10	-10	-2	9	4	nt	nt	nt
Cc1ccccc1CN1C(=O)C(C)Sc2ccc(-c3ccco3)cc21 (configuration not stated)	3	30	0	60*	nt	19	46*	4	25
CCSC1=N/C(=C\c2ccc3c(c2)OCO3)C(=O)S1	3	6	0	42*	-9	-8	74*	-26	-53
Cc1ccc(-c2ccc(S(=O)(=O)N3CC(C)OC(C)C3)cc2)cc1 (configuration not stated)	-3	1	3	64*	-1	25	-8	-2	-1
Cc1c(Cl)cccc1NC(=O)COC(=O)c1c2c(nc3ccccc13)CCN(Cc1ccccc1)C2	-1	-10	38	61*	3	4	-22	-20	-4
Cc1cc(C)c2cc(C#N)c(N3CCCN(S(=O)(=O)c4ccccc4)CC3)nc2c1	nt	nt	nt	nt	2	nt	nt	nt	nt
O=C(N/N=C/c1cccc([N+](=O)[O-])c1)c1ccc(Br)cc1	3	12	-21	42*	0	7	17	41*	1
COc1cc(CNC(=O)c2cc(-c3ccc(OC)cc3C)n[nH]2)cc(OC)c1	0	-3	1	1	nt	-3	nt	nt	nt
Cn1c(=O)c2c(nc(Oc3ccc4c(c3)OCO4)n2Cc2ccc(F)cc2)n(C)c1=O	5	-1	-21	+	2	29	2	-25	4
CCN(CC)c1ccc2cc(-c3nnc(-c4ccncc4)o3)c(=O)oc2c1	-25	-74	-373	nt	nt	-84	nt	nt	nt
CNc1c(NS(=O)(=O)c2ccc3c(c2)CCCC3)c(=O)oc2ccccc12	4	8	34	-4	-1	1	nt	nt	nt
CCc1ccc([C@H]2[C@@H]3C(=O)C[C@@H]4C(=O)N(Cc5ccccc5)C(=O)[C@@H]4[C@@H]3CN2S(=O)(=O)c2ccc(C)cc2)cc1	-2	1	6	10	nt	-3	nt	nt	nt
CNC(=O)/C(C#N)=C/c1c(N2CCN(c3ccc(OC)cc3)CC2)nc2c(C)cccn2c1=O	0	3	nt	56*	-3	-1	-17	-57	9
COc1cc(C=C(c2nc3ccccc3s2)c2nc3ccccc3s2)ccc1O	0	14	-19	61*	11	-3	5	-28	4
